A word on the GI50: it is the concentration at which growth is held to half of that of the control.

A value given as a limit tells only on which side of the number the result lay.

What all share (assay type): functional
For one assay, the system named is WiDr. Briefly: Growth inhibition of human WiDr cells after 48 hrs by SRB assay. The procedure, abridged:
(§1)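 Cells from an academic source, kept in 25 cm² flasks in RPMI 1640 with 5% heat-inactivated fetal calf serum. Dosing began day 1 after plating, in triplicate at several dilutions across […]. Vehicle controls got DMSO 0.25% v/v. After 48 h exposure, cells were fixed with ice-cold 50% w/v TCA for 60 min at 4 °C and stained by SRB. OD was read at 492 nm, corrected for medium-only background, and GI50 was derived from dose-response data.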
For orientation: The SRB assay estimates cell density from bound dye.

A further assay deals with T47D. Briefly: Growth inhibition of human T47D cells after 48 hrs by SRB assay. In outline:
as §1

The test system of a further assay is SW1573. Briefly: Growth inhibition of human SW1573 cells after 48 hrs by SRB assay. The settings on record: SW1573, 48 h. In outline: as §1
For a further assay, the system named is HeLa. Description: Growth inhibition of human HeLa cells after 48 hrs by SRB assay. In outline:
as §1

A short description of assay [1]: Growth inhibition of human HBL100 cells after 48 hrs by SRB assay. The note with it: HBL-100, 48 h. The procedure, abridged:
as §1

Consider `CC(=O)OC/C(=C\c1ccc(Cl)cc1)C(=O)c1ccccc1`, for which the concentration for 50% growth inhibition (GI50) with WiDr was 4.8 µM; with T47D, 5.3 µM; in the assay with SW1573, 2.6 µM; in the assay on HeLa, 3.2 µM; in assay [1], 2.3 µM.

`CC(=O)OC/C(=C\c1ccc(Cl)cc1)C(=O)c1ccc(Cl)cc1`: the 50% growth inhibitory concentration (GI50) in the assay on WiDr worked out at 18 µM; in the assay on T47D, 5.4 µM; with SW1573 it was 3.4 µM; with HeLa it was 19 µM; in assay [1] it was 4 µM.

As to `CC(=O)OC/C(=C\c1ccccc1F)C(=O)c1ccccc1`, the GI50 in the assay with WiDr was found to be 19 µM; in the assay with T47D it was 18 µM; with SW1573, 6.1 µM; with HeLa it was 22 µM; in assay [1] it was 17 µM.

Take `CC(=O)OC/C(=C/c1ccccc1[N+](=O)[O-])C(=O)c1ccccc1`: the GI50 in the assay on WiDr was > 100 µM; with T47D it was 52 µM; in the assay on SW1573, > 100 µM; with HeLa, 78 µM; in assay [1], > 100 µM.

Take `C=C(C/C(=C\c1ccccc1F)C(=O)c1ccccc1)C(=O)c1ccccc1`: the concentration for 50% growth inhibition (GI50) in the assay on WiDr amounted to 17 µM; in the assay with T47D it was 14 µM; with SW1573 it was 3.5 µM; in the assay with HeLa it was 20 µM; in assay [1] it was 15 µM.

Turning to `O=C(OC/C(=C/c1ccc(Cl)cc1Cl)C(=O)c1ccccc1)c1ccccc1`, the 50% growth inhibitory concentration (GI50) was found to be 8.7 µM with WiDr; 5.4 µM with T47D; 29 µM in the assay on SW1573; 8.3 µM in the assay on HeLa; 26 µM in assay [1].

In the case of `CC(=O)OC/C(=C\c1ccc(Cl)cc1Cl)C(=O)c1ccccc1`, the GI50 was 14 µM in the assay with WiDr; 9.5 µM in the assay with T47D; 3.5 µM with SW1573; 16 µM with HeLa; 3.1 µM in assay [1].

As for `CC(=O)OC/C(=C/c1ccc(Cl)cc1Cl)C(=O)c1ccc(Cl)cc1`, the GI50 was 20 µM in the assay with WiDr; 20 µM in the assay on T47D; 21 µM in the assay with SW1573; 19 µM with HeLa; 22 µM in assay [1].

As to `C=C(C/C(=C\c1ccc(Cl)cc1)C(=O)c1ccccc1)C(=O)c1ccccc1`, the GI50 in the assay on WiDr came to 20 µM; in the assay with T47D, 19 µM; in the assay with SW1573, 6.1 µM; with HeLa, 22 µM; in assay [1], 17 µM.

Turning to `CC(=O)OC/C(=C/c1ccc([N+](=O)[O-])cc1)C(=O)c1ccccc1`, the concentration for 50% growth inhibition (GI50) in the assay on WiDr was found to be 83 µM; in the assay with T47D, 36 µM; in the assay with SW1573, 32 µM; with HeLa it was 36 µM; in assay [1], 41 µM.

With `O=C(/C(=C/c1ccc(Cl)cc1)CCl)c1ccccc1`, the 50% growth inhibitory concentration (GI50) is 19 µM with WiDr; 17 µM in the assay on T47D; 3.9 µM in the assay on SW1573; 22 µM in the assay on HeLa; 3.2 µM in assay [1].

On to `C=C(C/C(=C\c1ccc(OC)cc1)C(=O)c1ccccc1)C(=O)c1ccccc1`, for which the 50% growth inhibitory concentration (GI50) was determined as 0.47 µM in the assay with WiDr; 0.37 µM in the assay with T47D; 0.45 µM with SW1573; 0.32 µM with HeLa; 0.53 µM in assay [1].

`O=C(/C(=C\c1ccc(Cl)cc1Cl)c1ccccc1)c1ccccc1`: the 50% growth inhibitory concentration (GI50) in the assay with WiDr is 46 µM; in the assay with T47D, 52 µM; in the assay with SW1573 it was 41 µM; in the assay with HeLa it was 47 µM; in assay [1], > 100 µM.

In the case of `O=C(OC/C(=C\c1ccc(Cl)cc1Cl)C(=O)c1ccccc1)c1ccccc1`, the 50% growth inhibitory concentration (GI50) amounted to 17 µM in the assay on WiDr; 17 µM in the assay on T47D; 3.3 µM with SW1573; 20 µM in the assay with HeLa; 3.1 µM in assay [1].

Take `O=C(/C(=C/c1ccc(Cl)cc1Cl)CCl)c1ccccc1`: the GI50 with WiDr stood at 13 µM; in the assay with T47D, 6.3 µM; in the assay on SW1573, 3.8 µM; in the assay on HeLa, 15 µM; in assay [1], 3.1 µM.

For `CC(=O)OC/C(=C\c1ccccc1[N+](=O)[O-])C(=O)c1ccccc1`, the GI50 amounted to 18 µM with WiDr; 21 µM in the assay with T47D; 18 µM in the assay on SW1573; 25 µM in the assay on HeLa; 26 µM in assay [1].

For `COc1cc([C@@H]2c3cc4c(cc3[C@@H](O[C@@H]3O[C@@H]5CO[C@@H](C)O[C@H]5[C@H](O)[C@H]3O)[C@H]3COC(=O)[C@H]23)OCO4)cc(OC)c1O` [ETOPOSIDE], the 50% growth inhibitory concentration (GI50) in the assay on WiDr was 23 µM; with T47D, 22 µM; with SW1573, 15 µM; in the assay with HeLa, 3.3 µM; in assay [1], 1.4 µM.

Consider `CC(=O)OC/C(=C\c1ccc(F)cc1)C(=O)c1ccccc1`, for which the 50% growth inhibitory concentration (GI50) with WiDr amounted to 13 µM; in the assay with T47D, 14 µM; with SW1573, 4.2 µM; with HeLa, 25 µM; in assay [1] it was 17 µM.

`O=C(/C(=C/c1ccccc1)CCl)c1ccccc1`: the concentration for 50% growth inhibition (GI50) worked out at 18 µM with WiDr; 18 µM in the assay on T47D; 3.6 µM with SW1573; 23 µM in the assay with HeLa; 12 µM in assay [1].

Take `CCC(/C=C(\COC(C)=O)C(=O)c1ccccc1)CC`: the concentration for 50% growth inhibition (GI50) in the assay with WiDr was 52 µM; in the assay on T47D it was 89 µM; with SW1573, 77 µM; with HeLa, 50 µM; in assay [1] it was > 100 µM.

For `CC(=O)OC/C(=C/c1ccccc1Br)C(=O)c1ccccc1`, the GI50 in the assay on WiDr is 18 µM; in the assay with T47D it was 18 µM; in the assay with SW1573, 21 µM; in the assay on HeLa, 19 µM; in assay [1], 21 µM.

In the case of `O=C(OC/C(=C\C1CCCCC1)C(=O)c1ccccc1)c1ccccc1`, the 50% growth inhibitory concentration (GI50) with WiDr was 19 µM; in the assay with T47D, 20 µM; in the assay on SW1573, 17 µM; with HeLa, 24 µM; in assay [1], 23 µM.

Regarding `C=C(C/C(=C\c1ccccc1)C(=O)c1ccccc1)C(=O)c1ccccc1`, the concentration for 50% growth inhibition (GI50) worked out at 18 µM in the assay on WiDr; 15 µM with T47D; 3 µM with SW1573; 19 µM in the assay on HeLa; 10 µM in assay [1].

`CC(=O)OC/C(=C/c1ccccc1Cl)C(=O)c1ccccc1`: the concentration for 50% growth inhibition (GI50) in the assay on WiDr was 22 µM; with T47D, 19 µM; in the assay on SW1573, 14 µM; in the assay with HeLa it was 24 µM; in assay [1] it was 21 µM.

On to `C=C(C/C(=C\c1ccc(Cl)cc1)C(=O)c1ccc(Cl)cc1)C(=O)c1ccc(Cl)cc1`, for which the 50% growth inhibitory concentration (GI50) in the assay with WiDr came to 24 µM; in the assay on T47D, 17 µM; in the assay with SW1573 it was 5.3 µM; in the assay with HeLa, 21 µM; in assay [1], 16 µM.

Consider `C=C(C/C(=C\c1ccc(F)cc1)C(=O)c1ccccc1)C(=O)c1ccccc1`, for which the GI50 worked out at 19 µM in the assay on WiDr; 15 µM with T47D; 3.5 µM in the assay on SW1573; 18 µM in the assay on HeLa; 14 µM in assay [1].

As to `O=C(/C(=C/C1CCCCC1)c1ccccc1)c1ccccc1`, the GI50 in the assay on WiDr was found to be 34 µM; in the assay on T47D, 39 µM; in the assay on SW1573 it was 29 µM; with HeLa, 47 µM; in assay [1], 57 µM.

As for `CC(=O)OC/C(=C/c1ccc(Cl)cc1Cl)C(=O)c1ccccc1`, the GI50 stood at 19 µM in the assay on WiDr; 20 µM with T47D; 22 µM in the assay on SW1573; 22 µM with HeLa; 23 µM in assay [1].

`O=C(/C=C/C1CCCCC1)c1ccccc1`: the GI50 in the assay with WiDr stood at 21 µM; in the assay with T47D, 15 µM; in the assay on SW1573, 10 µM; in the assay on HeLa it was 21 µM; in assay [1], 18 µM.

For `CC(=O)OC/C(=C\C1CCCCC1)C(=O)c1ccccc1`, the 50% growth inhibitory concentration (GI50) is 21 µM with WiDr; 22 µM in the assay on T47D; 19 µM with SW1573; 21 µM in the assay on HeLa; 21 µM in assay [1].

With `O=C(OC/C(=C\c1ccccc1[N+](=O)[O-])C(=O)c1ccccc1)c1ccccc1`, the GI50 worked out at 18 µM in the assay on WiDr; 16 µM in the assay with T47D; 4.3 µM in the assay on SW1573; 22 µM with HeLa; 3.9 µM in assay [1].

On to `O=C(/C(=C/C1CCCCC1)CCl)c1ccccc1`, for which the GI50 turned out to be 22 µM in the assay on WiDr; 29 µM with T47D; 23 µM with SW1573; 30 µM in the assay with HeLa; 22 µM in assay [1].

Consider `CC(=O)OC/C(=C\c1ccccc1Br)C(=O)c1ccccc1`, for which the GI50 in the assay with WiDr was determined as 21 µM; with T47D, 17 µM; in the assay on SW1573, 14 µM; in the assay on HeLa it was 20 µM; in assay [1] it was 22 µM.

Consider `CC(=O)OC/C(=C/c1ccc(Cl)cc1)C(=O)c1ccc(Cl)cc1`, for which the GI50 came out at 17 µM in the assay on WiDr; 12 µM in the assay on T47D; 5.3 µM in the assay on SW1573; 5.7 µM in the assay with HeLa; 16 µM in assay [1].

On to `CC(=O)OC/C(=C\c1ccc([N+](=O)[O-])cc1)C(=O)c1ccccc1`, for which the GI50 came to 23 µM in the assay with WiDr; 16 µM in the assay with T47D; 3.8 µM in the assay with SW1573; 26 µM with HeLa; 10 µM in assay [1].

Consider `O=C(/C(=C\C1CCCCC1)c1ccccc1)c1ccccc1`, for which the GI50 with WiDr was 64 µM; in the assay on T47D it was 74 µM; in the assay with SW1573, 64 µM; in the assay on HeLa, 63 µM; in assay [1], 59 µM.

On to `O=C(/C=C/c1ccc(Cl)cc1Cl)c1ccccc1`, for which the GI50 stood at 20 µM in the assay on WiDr; 14 µM in the assay with T47D; 12 µM in the assay on SW1573; 18 µM in the assay with HeLa; 17 µM in assay [1].

For the molecule `CC(=O)OC/C(=C\c1ccc(Cl)cc1Cl)C(=O)c1ccc(Cl)cc1`, the 50% growth inhibitory concentration (GI50) was 8.1 µM in the assay on WiDr; 5.2 µM in the assay with T47D; 3.4 µM in the assay with SW1573; 4.6 µM in the assay on HeLa; 3.2 µM in assay [1].

The values above are taken from ChEMBL document CHEMBL3085652, “Synthesis and antiproliferative activity of α-branched α,β-unsaturated ketones” (2013).
